16 compounds from ChEMBL document CHEMBL3588754, “Parallel Synthesis of Hexahydrodiimidazodiazepines Heterocyclic Peptidomimetics and Their in Vitro and in Vivo Activities at μ (MOR), δ (DOR), and κ (KOR) Opioid Receptors” (J Med Chem, 2015) can be followed below.

In experiment [1] the target is Delta-type opioid receptor (Rattus norvegicus, UniProt P33533). Kind of experiment: Displacement of [3H]DPDPE from delta opioid receptor in rat cortices by competition binding assay. Summed up:
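Rat cortex membranes were prepared in 50 mM Tris pH 7.4 with 10 mM MgCl2 and 200 μM PMSF. Assay used 2 nM [3H]DPDPE, incubated 2.5 h at 25 °C. Unlabeled DPDPE defined nonspecific binding. Filtration was through BSA-soaked GF/B filters, with scintillation counting. Ki is mean ± SD of two experiments, each in duplicate.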
A general note: Loss of bound radioactivity is the signal in a displacement assay; it reports binding, not function.

Experiment [2] deals with Kappa-type opioid receptor (Cavia porcellus, UniProt P41144). Kind of experiment: Displacement of [3H]U69593 from kappa opioid receptor in guinea pig cortices and cerebella by competition binding assay. The method in brief: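 Guinea pig cortex and cerebellum membranes were prepared in 50 mM Tris pH 7.4 with 10 mM MgCl2. Assay used 2 nM [3H]U69,593, incubated 2 h at 25 °C. Unlabeled U50,488 defined nonspecific binding. Filtration was through GF/B filters, with scintillation counting. Ki is mean ± SD of two experiments, each in duplicate.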

Experiment [3] has as its target Delta-type opioid receptor (Homo sapiens, UniProt P41143). Kind of experiment: Agonist activity at delta opioid receptor (unknown origin) expressed in CHO-K1 cells assessed as inhibition of forskolin-induced cAMP accumulation by FRET assay. The class given is functional, cell-based. Summed up: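 CHO cells stably expressing DOR, plated at 20 000 cells/well (figure legend: 100 000). Exposed to test agent with 4 μM forskolin (legend: 1 μM) in 1× PBS with 1 mM […] for 30 min at rt. HTRF cAMP read-out with europium cryptate and d2 in lysis buffer for 1 h. EC50 ± SEM from three experiments, two replicates each.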
(In general: Changes in cAMP serve as a functional read-out for many G protein-coupled receptors.)

In experiment [4] the target is Mu-type opioid receptor (Rattus norvegicus, UniProt P33535). Kind of experiment: Displacement of [3H]DAMGO from mu opioid receptor in rat cortices by competition binding assay. The method in brief:
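Rat cortex membranes were prepared in 50 mM Tris pH 7.4, preincubated at 37 °C for 30 min, and resuspended with 2 mg/mL bovine serum. Assay used 2 nM [3H]DAMGO. Binding was stopped by filtration through BSA-soaked GF/B filters, followed by scintillation counting. IC50 was converted to Ki. Values are mean ± SD of two experiments, each in duplicate.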

Experiment [5] concerns Mus musculus. Description: Antinociceptive effect in ip dosed C57BL/6 mouse assessed as tail withdrawal latency measured up to 2 hrs by 55 degC Warm water tail withdrawal assay. The class given is functional. Particulars: C57BL/6, Tail.
Experiment [6] concerns Mus musculus. Kind of experiment: Antinociceptive effect in icv dosed C57BL/6 mouse assessed as tail withdrawal latency measured up to 2 hrs by 55 degC Warm water tail withdrawal assay. The class given is functional.
Experiment [7] deals with Mus musculus. Description: Antinociceptive effect in po dosed C57BL/6 mouse assessed as tail withdrawal latency measured up to 2 hrs by 55 degC Warm water tail withdrawal assay. The class given is functional. Particulars: C57BL/6, Tail.
The species entered for experiment [8] is Mus musculus. Kind of experiment: Ratio of ED50 for antinociceptive effect in C57BL/6 mouse by 55 degC Warm water tail withdrawal assay to ED50 for analgesic activity in C57BL/6 mouse by acetic acid writhing assay. The class given is functional. Summed up: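 Index from ip ED50 values in adult male C57BL/6J mice given ip doses in 1:1:8 ethanol/Tween-80/saline (n = 8/dose). Tail-withdrawal: 55 °C water, read at 30 min, % antinociception against baseline with a 15 s cutoff. Writhing: 0.9% acetic acid ip 25 min post-dose, writhes counted over 15 min, compared with vehicle. ED50 from regression; ratio is tail-withdrawal/writhing.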

For orientation: Ki means a measure of affinity in units of concentration, obtained from inhibition or displacement. A low value points to tighter binding. Usually EC50 stands for the midpoint of the concentration-response curve. What is called ED50 is the midpoint of the dose-response relation.

`CC(C)C[C@H]1CN2C(=CC3=NC[C@H](Cc4ccccc4)N3C[C@@H]2Cc2ccc(O)cc2)N1CCc1ccccc1`: the Ki in experiment [1] stood at 37 nM; in experiment [2] it was 642 nM; in experiment [4], 949 nM. In experiment [3], the EC50 was 1.64 µM.
As to `Oc1ccc(C[C@H]2CN3C(=CC4=NC[C@H](Cc5ccccc5)N4C[C@@H]3Cc3ccccc3)N2CCc2ccccc2)cc1`, the Ki is 1280 nM in experiment [1], more than 10000 nM in experiment [2] and 3150 nM in experiment [4].
As to `CC(C)C[C@H]1CN2C(=CC3=NC[C@H](C(C)C)N3C[C@@H]2Cc2ccccc2)N1CCc1ccccc1`, the Ki is 1020 nM in experiment [1], 1400 nM in experiment [2] and 2750 nM in experiment [4].
The matching figures for `CC(C)C[C@H]1CN2C(=CC3=NC[C@H](C(C)C)N3C[C@@H]2Cc2ccccc2)N1`: not below 10000 nM, 1080 nM and more than 10000 nM.
Regarding `Oc1ccc(C[C@H]2CN3C(=CC4=NC[C@H](Cc5ccccc5)N4C[C@@H]3Cc3ccc(O)cc3)N2CCc2ccccc2)cc1`, the figures for the Ki in experiment [1], in experiment [2] and in experiment [4] were 188 nM, 1310 nM and 878 nM, respectively.
In the same order, the values of `Oc1ccc(C[C@H]2CN3C(=CC4=NC[C@H](Cc5ccccc5)N4C[C@@H]3Cc3ccccc3)N2)cc1` are 2090 nM, 8390 nM and 566 nM.
In the case of `CC(C)C[C@H]1CN2C(=CC3=NC[C@H](C(C)C)N3C[C@@H]2Cc2ccc(O)cc2)N1`, the inhibition constant Ki in experiment [1] was 215 nM; in experiment [2], 209 nM; in experiment [4] it was 1190 nM.
For `CC(C)[C@H]1CN=C2C=C3N[C@@H](Cc4ccc(O)cc4)CN3[C@@H](Cc3ccccc3)CN21`, the inhibition constant (Ki) in experiment [1] was not below 10000 nM; in experiment [2], 1950 nM; in experiment [4], 5040 nM.
In the same order, the values of `CC(C)[C@H]1CN=C2C=C3N(CCc4ccccc4)[C@@H](Cc4ccc(O)cc4)CN3[C@@H](Cc3ccccc3)CN21` are 1380 nM, 1900 nM and 1110 nM.
In the same order, the values of `Oc1ccc(C[C@H]2CN3C(=CC4=NC[C@H](Cc5ccc(O)cc5)N4C[C@@H]3Cc3ccc(O)cc3)N2)cc1` are 316 nM, 3760 nM and 552 nM.
`CC(C)C[C@H]1CN2C(=CC3=NC[C@H](Cc4ccccc4)N3C[C@@H]2Cc2ccc(O)cc2)N1`: the Ki in experiment [1] stood at 57 nM; in experiment [2] it was 3440 nM; in experiment [4] it was 1330 nM. The EC50 in experiment [3] amounted to 6.36 µM.
Turning to `CN1CC[C@]23c4c5ccc(O)c4O[C@H]2[C@@H](O)C=C[C@H]3[C@H]1C5` [MORPHINE], the ED50 is 3.91 mg/kg in experiment [5] and 2.07 mg/kg in experiment [7]. For the same compound, the Activity result in experiment [6] is “Dose-dependent effect”. In experiment [8], the “Ratio ED50” value was 2.23.
`Oc1ccc(C[C@H]2CN3C(=CC4=NC[C@H](Cc5ccccc5)N4C[C@@H]3Cc3ccc(O)cc3)N2)cc1`: the Ki in experiment [1] is 338 nM; in experiment [2] it was 4140 nM; in experiment [4] it was 1180 nM.
Consider `Oc1ccc(C[C@H]2CN3C(=CC4=NC[C@H](Cc5ccc(O)cc5)N4C[C@@H]3Cc3ccc(O)cc3)N2CCc2ccccc2)cc1`, for which the Ki in experiment [1] came out at 392 nM; in experiment [2], 1550 nM; in experiment [4], 246 nM.
The matching figures for `Oc1ccc(C[C@H]2CN3C(=CC4=NC[C@H](Cc5ccc(O)cc5)N4C[C@@H]3Cc3ccccc3)N2CCc2ccccc2)cc1`: 50 nM, 767 nM and 393 nM.
The matching figures for `Oc1ccc(C[C@H]2CN3C(=CC4=NC[C@H](Cc5ccc(O)cc5)N4C[C@@H]3Cc3ccccc3)N2)cc1`: 69 nM, 2370 nM and 605 nM.
